Results published in PubChem BioAssay.
Activity calls are given as the source filed them.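 Rule for the calls, unless noted: active = inhibition at or above 50% at 10 µM; inactive = inhibition below 50%.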

Assays:
[1] = inhibitors of TNFa-induced NFkB p65 translocation, primary screen, imaging, HUVEC, MLSMR starter and 10KST1 sets (AID 438;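 active = inhibition above 20% together with a positive visual image hit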;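 note: compound added about 3h40 before a 20 min TNFalpha stimulation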;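 for inhibition: signal is the nuclear over cytoplasmic p65 intensity ratio per well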); conditions: HUVEC TNFa-induced p65 nuclear translocation; cell count: measured here: nuclei count (cytotoxicity indicator), at 2.08 µM; inhibition: at 2 µM, stronger effect = higher value, 0% TNFa-plus-vehicle, 100% no-TNFa wells
[2] = reduction of polyQ htt aggregates in cells – imaging, exon1htt(103Q)mCFP cells, high-content imaging, primary screen (AID 483;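 active = visual image review flags a hit and inhibition of aggregation exceeds 20%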;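 note: compound exposure lasted 3 days before fixation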;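 for nuclei count: percent of the per-plate median nuclei count of sample wells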); conditions: exon1htt(103Q)mCFP cell line, aggregate imaging, at 2 µM; inhibition of aggregation: stronger effect = higher value; nuclei count: measured here: cell count, toxicity
[3] = endothelial E-selectin expression blockers – imaging, HUVEC, immunofluorescence, MLSMR starter and 10KST1 sets, primary screen (AID 487;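 active = visually confirmed hit in the image check and inhibition above 20%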;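 for inhibition: signal is fraction of cell area covered by stained E-selectin grains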;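 for nuclei count: 100% = median nuclei count of all wells on the same plate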); conditions: HUVEC TNFalpha-induced E-selectin immunofluorescence imaging, at 2 µM; inhibition: stronger effect = higher value; nuclei count: measured here: cell number, toxicity
[4] = target: Voltage-gated potassium channel subunit beta-2 (Rattus norvegicus) (UniProt P62483); test: inhibitors of rat Kvbeta2 reductase activity – biochemical, NADPH fluorescence, primary screen (AID 622;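 active = fluorescence slope higher than the sample average by over 3 SD, cut at about -0.22 in these data, passing the limit was not always enough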;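 note: slope of raw intensity against log time taken from 70 to 1610 s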); conditions: recombinant KvBeta, 4-cyanobenzaldehyde reduction, at 10 µM, stronger effect = higher value
[5] = target: Voltage-gated potassium channel subunit beta-2 (Rattus norvegicus) (UniProt P62483); test: enhancers of rat Kvbeta2 NADPH turnover – biochemical, NADPH fluorescence, primary screen (AID 623;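 active = NADPH fluorescence slope more negative than the mean of all samples by about 3 SD, 99.7% confidence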;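 note: fluorescence intensity change per second fitted from 20 to 320 s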); conditions: Recombinant KvBeta, NADPH fluorescence decrease slope, 10 min; at 10 µM; stronger effect = lower value
[6] = target: Muscarinic acetylcholine receptor M4 (Homo sapiens) (UniProt P08173); test: M4-linked GIRK flux change, two-sided – cell-based, HEK293 M4/GIRK, thallium flux, BTC-AM, M4 allosteric agonist project, primary screen (AID 625;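 active = fluorescence slope after compound addition differing from the mean of all tested samples at 99.7% confidence, mostly higher but some lower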;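 note: thallium influx through GIRK channels coupled to M4 in HEK293 cells with BTC-AM dye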); conditions: at 10 µM, actives lie on both sides
Procedure, shortened: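 Material: M4/GIRK1/GIRK2 stable HEK293 cell line. Medium: pH 7.3 thallium assay buffer. Dosing: single compound concentration, 10 µM final. Schedule: 1 h dye loading, 2 min kinetic read. Measured by: kinetic fluorescence with BTC-AM dye. Read-out: post-addition slope, 15–24 s, of baseline-normalized fluorescence. Benchmarks: carbachol and DMSO controls.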

[7] = blockers of RIG-like receptor reporter activation – cell-based, Sendai virus stimulus, luciferase, 10K MLSCN set, TLR/RLR signaling modifier project, primary screen (AID 602276); conditions: HEK293 RL24 IRF3 luciferase reporter, at 10 µM, stronger effect = higher value;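 note: firefly luciferase from ISG56 promoter only with Renilla not read in this screen; 0% = Sendai virus plus DMSO and 100% = medium plus DMSO without virus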
[8] = TLR3 IRF3 reporter activation blockers – cell-based, poly I:C stimulus, luciferase, 10K MLSCN set, primary screen (AID 602277;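 active = inhibition of the reporter signal at or above 50%; inactive = inhibition below 50%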); conditions: HEK293-TLR3 RL24 IRF3 luciferase reporter, at 10 µM, stronger effect = higher value

Muscarinic acetylcholine receptor M4 (Homo sapiens), sequence (P08173 whole entry, looked up): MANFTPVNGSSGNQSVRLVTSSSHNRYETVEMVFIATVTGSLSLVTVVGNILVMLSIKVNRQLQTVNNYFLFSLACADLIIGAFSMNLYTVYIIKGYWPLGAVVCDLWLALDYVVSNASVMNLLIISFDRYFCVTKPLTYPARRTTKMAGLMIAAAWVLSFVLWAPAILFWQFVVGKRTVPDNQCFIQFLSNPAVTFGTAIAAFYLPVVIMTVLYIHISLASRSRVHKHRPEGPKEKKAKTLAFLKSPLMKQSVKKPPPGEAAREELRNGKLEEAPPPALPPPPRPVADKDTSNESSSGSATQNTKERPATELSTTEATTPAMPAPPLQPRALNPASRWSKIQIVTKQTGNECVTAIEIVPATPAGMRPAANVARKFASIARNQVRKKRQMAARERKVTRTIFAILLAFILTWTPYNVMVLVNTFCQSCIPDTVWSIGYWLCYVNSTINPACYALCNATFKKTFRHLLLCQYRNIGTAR
Voltage-gated potassium channel subunit beta-2 (Rattus norvegicus), sequence (P62483 whole entry, looked up): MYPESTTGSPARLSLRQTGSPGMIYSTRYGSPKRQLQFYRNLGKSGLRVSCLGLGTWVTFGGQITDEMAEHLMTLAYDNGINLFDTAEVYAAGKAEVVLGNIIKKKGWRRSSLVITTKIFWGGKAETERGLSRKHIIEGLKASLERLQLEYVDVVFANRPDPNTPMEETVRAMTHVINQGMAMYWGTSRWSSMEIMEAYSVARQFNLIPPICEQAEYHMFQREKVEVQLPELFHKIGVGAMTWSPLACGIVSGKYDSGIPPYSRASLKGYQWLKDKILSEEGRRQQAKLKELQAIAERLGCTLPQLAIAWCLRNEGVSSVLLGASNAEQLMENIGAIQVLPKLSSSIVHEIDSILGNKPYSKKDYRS

SMILES	cell count [1]	inhibition [1]	inhibition of aggregation [2]	nuclei count [2]	inhibition [3]	nuclei count [3]	fluorescence slope [4]	NADPH fluorescence slope [5]	fluorescence slope [6]	inhibition [7]	inhibition [8]
CCOC(=O)COc1ccc(S(=O)(=O)N2CCc3ccccc3C2)cc1	447	3.3% (inactive)	-59% (inactive)	58.4%	-5.1% (inactive)	96%	-0.555 (inactive)	-4.9e-05 (inactive)	0.00522 (inactive)	19.6% (inactive)	23.3% (inactive)
Cc1ccc(-c2noc(C3CCCN(C(=O)c4ccc(F)cc4F)C3)n2)cc1 (stereo not drawn)	753	-11.3% (inactive)	1.1% (inactive)	58.6%	-21.5% (inactive)	124%	-0.274 (inactive)	-6.5e-06 (inactive)	0.00592 (inactive)	-9.91% (inactive)	-43.3% (inactive)
CCOC(=O)C1CCCN(C(=O)CNS(=O)(=O)c2ccc(Br)s2)C1 (stereo not drawn)	232	3.3% (inactive)	-8.6% (inactive)	108%	-33.6% (inactive)	113%	-0.437 (inactive)	-5.6e-05 (inactive)	0.00599 (inactive)	11.6% (inactive)	8.54% (inactive)
COc1ccccc1OC(=O)c1ccc(SC)cc1OC	384	-15.2% (inactive)	6.6% (inactive)	99.3%	7.8% (inactive)	116%	-0.57 (inactive)	-2.8e-05 (inactive)	0.00466 (inactive)	-1.26% (inactive)	2.42% (inactive)
COc1ccc(-c2ccc(-c3nnc(-c4ccncc4)o3)cc2)cc1	379	-7.7% (inactive)	5.3% (inactive)	103%	-76.9% (inactive)	99.2%	-0.501 (inactive)	-3.5e-05 (inactive)	0.00505 (inactive)	-14.4% (inactive)	-28.2% (inactive)
CCOC(=O)N1CCN(C(=O)Nc2ccc3oc(C)nc3c2)CC1	254	4.2% (inactive)	20.5% (inactive)	84.8%	-238% (inactive)	116%	-0.463 (inactive)	1.5e-05 (inactive)	0.00473 (inactive)	5.52% (inactive)	-2.82% (inactive)
O=C(c1ccco1)N1CCN(CC(=O)N(C2CCCCC2)C2CCS(=O)(=O)C2)CC1 (stereo not drawn)	311	-5.7% (inactive)	-12.8% (inactive)	75.5%	-28.9% (inactive)	110%	-0.565 (inactive)	-5.3e-05 (inactive)	0.00633 (inactive)	7.31% (inactive)	12.1% (inactive)
CC(=O)N1CCc2cc(S(=O)(=O)CCC(=O)N3CCN(C(=O)c4ccco4)CC3)ccc21	519	2.2% (inactive)	7.5% (inactive)	105%	-51.9% (inactive)	116%	-0.413 (inactive)	-4e-05 (inactive)	0.00737 (inactive)	12.3% (inactive)	17.8% (inactive)
Cc1cccc(NC(=O)CCn2ccnc2C)c1	628	1.2% (inactive)	-6.6% (inactive)	96.8%	-65.9% (inactive)	93%	-0.574 (inactive)	-5e-05 (inactive)	0.00688 (inactive)	10.5% (inactive)	8.13% (inactive)
O=C(Nc1ccc(N2CCOCC2)c(F)c1)c1ccncc1	262	-3.2% (inactive)	0.1% (inactive)	99.8%	-30% (inactive)	90%	-0.451 (inactive)	8.4e-05 (inactive)	0.00591 (inactive)	-9.16% (inactive)	-33.6% (inactive)
COc1ccc(C(C(C(=O)c2cccs2)N2CCOCC2)N2CCOCC2)cc1OC (stereo not drawn)	704	3.6% (inactive)	6.6% (inactive)	115%	15.2% (inactive)	106%	-0.603 (inactive)	-3.1e-05 (inactive)	0.00372 (inactive)	8.73% (inactive)	2.75% (inactive)
COc1cc(C2C(C#N)=C(N)OC3=C2C(=O)CCC3)ccc1OC(=O)N1CCOCC1 (stereo not drawn)	503	-34.2% (inactive)	-16.1% (inactive)	93.7%	-20.8% (inactive)	101%	-0.37 (inactive)	-7.7e-05 (inactive)	0.00858 (inactive)	8.74% (inactive)	6.55% (inactive)
Oc1ccc(N2CCN(C(c3cccnc3)c3nnnn3Cc3ccccc3)CC2)cc1 (stereo not drawn)	612	1.4% (inactive)	-2.4% (inactive)	118%	-71.6% (inactive)	113%	-0.468 (inactive)	-0.000313 (inactive)	0.0054 (inactive)	9.52% (inactive)	-11.5% (inactive)
Cc1cc(C)c2cc(CN(CC3CCCO3)C(=O)NC3CCCCC3)c(=O)[nH]c2c1 (stereo not drawn)	598	-21% (inactive)	-17.9% (inactive)	109%	-28.1% (inactive)	94%	-0.567 (inactive)	-5.6e-05 (inactive)	0.0057 (inactive)	16.7% (inactive)	17.3% (inactive)
COC(=O)COc1ccc(S(=O)(=O)NCCC2=CCCCC2)cc1	515	-0.5% (inactive)	29% (inactive)	79.1%	-31.4% (inactive)	107%	-0.544 (inactive)	-2.1e-05 (inactive)	0.00377 (inactive)	15.8% (inactive)	20.7% (inactive)
COC(=O)c1sccc1NC(=O)c1ccncc1	467	5.7% (inactive)	7.5% (inactive)	103%	-36.5% (inactive)	122%	-0.49 (inactive)	-3.8e-05 (inactive)	0.00518 (inactive)	12% (inactive)	-9.7% (inactive)
CCOc1ccc2cc(C#N)c(SCC(=O)N3CCCC3)nc2c1	451	-6.5% (inactive)	3.1% (inactive)	99.8%	-32% (inactive)	109%	-0.551 (inactive)	-5.2e-05 (inactive)	0.00682 (inactive)	-13.8% (inactive)	-15.2% (inactive)
COC(=O)c1cc(Br)c(=O)n(CCN2CCOCC2)c1	563	5.4% (inactive)	1.7% (inactive)	96.1%	5.8% (inactive)	104%	-0.43 (inactive)	-6.4e-05 (inactive)	0.00578 (inactive)	13% (inactive)	20.6% (inactive)
COC(=O)CN(c1ccc(F)cc1)S(=O)(=O)c1ccccc1	329	1.8% (inactive)	-0.2% (inactive)	86.5%	-92.2% (inactive)	95.6%	-0.527 (inactive)	-0.000183 (inactive)	0.00367 (inactive)	6.05% (inactive)	-8.76% (inactive)
C/C(Cl)=C\Cn1c(NCCc2ccccc2)nc2c1c(=O)n(C)c(=O)n2C	636	-7.8% (inactive)	29.8% (inactive)	84.6%	6.4% (inactive)	96.4%	-0.286 (inactive)	-2.8e-05 (inactive)	0.00523 (inactive)	12.1% (inactive)	2.85% (inactive)
COc1cc(C2Nc3cccc4cccc(c34)N2)cc(OC)c1O	372	-0.6% (inactive)	29.3% (inactive)	91.5%	-27.6% (inactive)	108%	-0.464 (inactive)	1.6e-05 (inactive)	0.00443 (inactive)	3.04% (inactive)	5% (inactive)
CCOC(=O)c1[nH]cc(-c2ccccc2)c1N1CCOCC1	398	-3.5% (inactive)	0.7% (inactive)	110%	-131% (inactive)	100%	-0.541 (inactive)	-4.5e-05 (inactive)	0.00498 (inactive)	4.95% (inactive)	15.7% (inactive)
CC1CCN(C(=S)c2ccccc2O)CC1	713	-2.9% (inactive)	7.3% (inactive)	98.7%	-144% (inactive)	121%	-0.536 (inactive)	-5.2e-05 (inactive)	0.0045 (inactive)	24.9% (inactive)	34.5% (inactive)
N#Cc1cn(CC(=O)N2CCCC2)c2ccccc12	391	3% (inactive)	-10.4% (inactive)	108%	-18.5% (inactive)	95.9%	-0.562 (inactive)	-6.6e-05 (inactive)	0.00355 (inactive)	17.7% (inactive)	22.5% (inactive)
c1coc(-c2nnc(-c3cccs3)o2)c1	497	-1.7% (inactive)	13.3% (inactive)	75%	-7.2% (inactive)	115%	-0.51 (inactive)	-6.6e-07 (inactive)	0.00586 (inactive)	-25.9% (inactive)	-87.8% (inactive)
COCCn1c(NCc2ccc(C)cc2)nc2c1c(=O)[nH]c(=O)n2C	848	6.8% (inactive)	29.4% (inactive)	91.9%	9.9% (inactive)	110%	-0.543 (inactive)	-2.1e-05 (inactive)	0.00577 (inactive)	7.9% (inactive)	13.3% (inactive)
COC(=O)c1cc(O)c(OCc2ccccc2)c(O)c1	775	-2.2% (inactive)	20.1% (inactive)	112%	-8.4% (inactive)	112%	-0.552 (inactive)	4.3e-05 (inactive)	0.00449 (inactive)	-22% (inactive)	-58.4% (inactive)
Cc1ccc(NC(=O)CSc2nnc(NC(=O)CN3CCOCC3)s2)cc1	294	-10% (inactive)	-0.1% (inactive)	27.7%	-43.2% (inactive)	106%	-0.438 (inactive)	-7.3e-05 (inactive)	0.00533 (inactive)	12.7% (inactive)	22.7% (inactive)
